# HTRA1 inhibitor: inhibitors of human serine peptidase HTRA1 | Q92743 | recombinant HTRA1, FP-rhodamine activity-based probe, fluorescence polarization | inhibition, % at 5.96 µM | 0.5% of 340,000 active; in the data active = inhibition above about 36%;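 note: 0% = enzyme with DMSO and 100% = wells lacking enzyme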
# SIAE inh: blocks human sialic acid acetylesterase. Q9HAT2. AID 1053197. inhibition, % at 9.66 µM. SIAE FP-Rh probe binding, fluorescence polarization. 0.69% of 370,000 active;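 active = inhibition above a cutoff: mean of compounds within the control limits plus 3 SD of those, cut at about 17% in these data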;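 note: 0% = plate median of compound wells and 100% = probe without SIAE protein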
# PRMT1 FP inh: inhibitors of human PRMT1 | recombinant PRMT1, activity-based probe fluorescence polarization | inhibition, % at 2.79 µM | 1.3% of 370,000 active | Q99873;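 active = inhibition above about 21% made by adding two undisclosed values, limit read from the data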
# Target sequence (Q99873 whole entry, looked up): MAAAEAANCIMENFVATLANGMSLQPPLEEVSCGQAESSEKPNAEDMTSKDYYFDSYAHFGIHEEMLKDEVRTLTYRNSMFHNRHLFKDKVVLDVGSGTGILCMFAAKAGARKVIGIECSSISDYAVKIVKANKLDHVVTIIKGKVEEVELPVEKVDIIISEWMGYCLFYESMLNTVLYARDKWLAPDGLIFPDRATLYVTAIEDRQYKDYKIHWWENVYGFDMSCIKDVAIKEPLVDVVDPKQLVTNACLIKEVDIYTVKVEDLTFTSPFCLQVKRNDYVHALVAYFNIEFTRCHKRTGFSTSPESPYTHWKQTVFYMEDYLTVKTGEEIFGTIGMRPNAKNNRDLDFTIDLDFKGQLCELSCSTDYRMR
# GASC-1 inh: blocks human GASC-1 demethylase activity | Q9H3R0 | GST-JMJD2C(1-420) H3K9me3 demethylation, DELFIA europium | inhibition, % at 2.35 µM | 0.069% of 330,000 active;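 active = more than half of a compound's replicate wells show inhibition beyond 50%, single wells judged on their own value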;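 note: signal counts dimethyl H3K9 product captured on neutravidin plate; 0% = median of DMSO wells and 100% = 0.3 times that DMSO median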
# ABHD4 inh: inhibitors of mouse ABHD4; purified mABHD4, FP-Rh probe fluorescence polarization; inhibition, % at 8.92 µM; 0.54% of 370,000 active; AID 720543;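 active = inhibition exceeding the mean over every tested compound plus 3 SD, cut at about 30% in these data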;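 note: 0% = plate median of compound wells and 100% = S159A mutant with DMSO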
#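 Test system: mABHD4 protein | Buffer or medium: HEPES pH 7.0 buffer, 150 mM NaCl, 0.01% Pluronic F-127 | Probe or stimulus: FP-Rh fluorescent activity-based probe, added after compound pre-incubation | Timing: Pre-incubation 45 min, probe exposure 60 min, at 25 °C | Technique: Fluorescence polarization, excitation 525 nm, emission 598 nm, BODIPY TMR filters | Repeats: Single well per compound (singlicate)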
# * hit, by the source's call; . = no result given. Rows were chosen to be rich in hits. Some 2.4% of all compounds tested hit in one or more screens of this group.
SMILES,HTRA1 inhibitor,SIAE inh,PRMT1 FP inh,GASC-1 inh,ABHD4 inh
O=C(CSc1ccccc1)N1CCC(Oc2cccnc2)CC1,.,3.9,-1.0,.,1.6
CCCCCN(C(=O)CCC(=O)OCC(=O)c1cccc(OC)c1)c1c(N)n(CCCC)c(=O)[nH]c1=O,-1.7,0.5,-1.3,58.7*,3.5
CCOC(=O)[C@]12CCCC=C1N(CCCOC)C(=O)[C@@H]2CC(=O)NCc1cccs1,.,7.3,-4.5,.,1.3
CCOC(=O)c1nn(-c2ccccc2C)c(=O)c2c(N)scc12,-0.9,1.2,24.5*,-1.1,-0.2
COCCN=C1NN=C(c2ccc(NC(C)=O)cc2)CS1,7.9,-7.4,21.7*,7.5,5.0
CC(=O)Nc1cccc(C(=O)/C=C/c2ccc[nH]2)c1,4.2,5.7,21.6*,-2.5,-3.4
CCC(C)NC(=O)CN1C(=O)C2CCCCN2C(=O)c2ccccc21 (stereo not drawn),.,-2.9,2.7,.,-1.1
O=C1[C@@H]2CSCCS(=O)(=O)N2C(=O)N1C1CCCCC1,.,2.5,-3.0,.,0.5
COC(=O)N/N=C/c1ccc(-c2ccc(Cl)cc2Cl)o1,-16.9,-13.1,2.0,0.4,1.5
COc1ccc(CSc2nnc(SCC(=O)Nc3ccccc3-c3ccccc3)s2)cc1,.,-5.7,-0.5,.,-12.3
CCN(CC)Cc1c(O)ccc2c1O/C(=C\C=C\c1ccccc1)C2=O,0.1,-4.9,19.3,-1.8,2.8
CCNC(=O)C1(C)CCN(C(=O)c2cccnc2SC)C1 (stereo not drawn),.,1.8,-3.0,.,5.8
C=Cc1c(C)c2cc3[nH]c(cc4nc(cc5nc(cc1[nH]2)C(C)=C5CCC(=O)O)C(CCC(=O)O)=C4C)c(C)c3C=C,68.8*,75.0*,26.9*,12.5,70.4*
CCCCCCCCS(=O)c1sc2nc3c(cc2c1N)CCCC3 (stereo not drawn),-16.3,-3.2,23.9*,-7.1,-10.3
CCOc1ccc(NC(=O)Cn2sc3nc(C)cc(C)c3c2=O)cc1,-0.4,.,.,4.0,.
CCCNC(=O)c1cc(C2CCCCN2C(=O)c2ccc(C(C)C)cc2)on1 (stereo not drawn),.,4.4,1.6,.,-5.4
COc1ccc(C(=O)CSc2ccc(-c3ccco3)nn2)cc1,3.3,0.9,23.2*,-19.8,6.4
COc1ccc2cc1Oc1ccc(cc1)C[C@H]1c3c(cc4c(c3Oc3cc5c(cc3OC)CCN(C)[C@@H]5C2)OCO4)CCN1C,-14.3,19.1*,2.9,-19.7,-7.5
CCOC(=O)CSc1nnc(C)c(=O)[nH]1,-0.7,8.4,-3.1,7.4,3.1
Cc1ccc(C2NC(=S)N3C(c4ccc(C)cc4)NC(=S)N23)cc1 (stereo not drawn),3.1,1.7,22.1*,.,-2.6
Cc1ccc(C2=Nc3ccccc3SC(c3cccc([N+](=O)[O-])c3)C2)cc1 (stereo not drawn),-16.3,5.3,76.1*,1.3,5.4
CC(C)(C)c1csc(NC(=O)c2ccccc2O)n1,-3.2,5.4,-2.9,-5.5,-3.9
Nc1nc(SCc2ccccc2)ns1,-2.1,6.9,23.0*,18.1,-1.3
Cc1cc(=O)[nH]c(SCC(=O)Nc2cccc(C)c2C)n1,.,-1.1,6.6,.,1.9
OCCN1CCN(C(=S)c2ccc(Br)cc2)CC1,-2.0,-2.2,21.6*,0.4,4.8
SMILES,HTRA1 inhibitor,SIAE inh,PRMT1 FP inh,GASC-1 inh,ABHD4 inh
N#CC1=C(S)N=C(N)C(c2nc(-c3ccccc3)cs2)C12CCCC2 (stereo not drawn),-0.4,-19.8,33.4*,5.0,-19.4
COc1ccc(N2CSC3=C(C#N)C(c4cccs4)CC(=O)N3C2)cc1 (stereo not drawn),3.7,0.9,3.0,7.1,4.5
O=c1c2ccccc2sn1-c1ccccc1,-13.4,4.1,95.0*,-6.5,3.3
CCOc1cc(C2C(C#N)=C(N)OC(C)=C2C(C)=O)c(Br)c(Br)c1OC(C)C (stereo not drawn),-27.2,.,.,0.5,.
O=C(c1ccco1)N1CC2(CC(c3ccc(Cl)cc3)=NO2)CN1Cc1ccc(Br)cc1 (stereo not drawn),-57.3,-6.6,0.3,.,10.3
CCOC(=O)C(NC(=O)CCl)(Nc1sc(C)c(CC)c1C#N)C(F)(F)F (stereo not drawn),-17.5,10.5,21.8*,-3.2,-1.4
COc1cc(/C=C2/C(=O)c3cccc([N+](=O)[O-])c3C2=O)c(Br)cc1O,29.6,-14.9,62.1*,3.5,46.2*
CC(=O)N1CCC(C(=O)N2c3ccccc3N=C(c3ccc(C(F)(F)F)cc3)C2C(=O)NC(C)C)CC1 (stereo not drawn),.,4.0,1.8,.,3.1
C=CCn1c(O)c(N=Nc2ccccc2O)c2ccccc21,23.1,15.9,14.7,8.7,10.7
COC(=O)C1=C(C)N(Cc2ccc(C)cc2)C(=O)/C1=C\c1cc(OC)c(OC)c(OC)c1,-10.0,3.6,-1.4,-8.7,-3.0
